Each structure is given as a SMILES string.

Consider seven molecules from ChEMBL document CHEMBL4316631, “Anti-inflammatory Potential of Saponins from Aster tataricus via NF-κB/MAPK Activation” (J Nat Prod, 2019).

Data set [1] relates to RAW264.7. Kind of data set: Anti-inflammatory activity in mouse RAW264.7 cells assessed as inhibition of LPS-induced nitric oxide production preincubated for 30 mins followed by LPS-stimulation and measured after 24 hrs by Griess assay. It is filed as functional, cell-based. In a few lines: (§1)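 RAW 264.7 macrophages stimulated with LPS; NO release quantified. Single-point screen at 50 μM; IC50 derived by nonlinear regression of sigmoidal dose–response curve, reported with 95% confidence intervals. Dexamethasone as positive control.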
(Griess reagent forms a coloured azo dye with nitrite.)

Data set [2] deals with RAW264.7. The data set is described as follows: Cytotoxicity against mouse RAW264.7 cells assessed as reduction in cell viability at >50 uM measured after 24 hrs by MTT assay. It is filed as cell-based. Conditions: raw264.7, 24 h. Background: Formazan colour is commonly taken as a measure of viable cells.
In data set [3] the test system is RAW264.7. The data set is described as follows: Anti-inflammatory activity in mouse RAW264.7 cells assessed as inhibition of LPS-induced nitric oxide production at 50 uM preincubated for 30 mins followed by LPS-stimulation and measured after 24 hrs by Griess assay relative to control. The data set is classed as functional. In a few lines:
as §1

In general, IC50 refers to the concentration needed to halve the response being measured. Take `CC1(C)CC[C@]2(C(=O)O)[C@H](O)C[C@]3(C)C(=CC[C@@H]4[C@@]5(C)C[C@H](O)[C@H](O[C@@H]6O[C@H](CO[C@@H]7OC[C@H](O)[C@H](O)[C@H]7O)[C@@H](O)[C@H](O)[C@H]6O)C(C)(C)[C@@H]5CC[C@]43C)[C@@H]2C1`: the IC50 in data set [1] is > 50 µM. In addition, the Activity entry in data set [2] is “Non-Toxic”.

In the case of `CC1(C)CC[C@]2(C(=O)O[C@@H]3OC[C@@H](O)[C@H](O)[C@H]3O)[C@H](O)C[C@]3(C)C(=CC[C@@H]4[C@@]5(C)C[C@H](O)[C@H](O[C@@H]6O[C@H](CO[C@@H]7OC[C@H](O)[C@H](O)[C@H]7O)[C@@H](O)[C@H](O)[C@H]6O)C(C)(C)[C@@H]5CC[C@]43C)[C@@H]2C1`, the IC50 in data set [1] is > 50 µM. Also, in data set [2], the Activity result was “Non-Toxic”.

As a reminder, the inhibition is the relative decrease from the control value, in per cent. `C[C@@H]1O[C@@H](O[C@H]2[C@H](OC(=O)[C@]34CCC(C)(C)C[C@H]3C3=CC[C@@H]5[C@@]6(C)CC[C@H](O[C@@H]7O[C@H](CO[C@@H]8OC[C@H](O)[C@H](O)[C@H]8O)[C@@H](O)[C@H](O)[C@H]7O)C(C)(C)[C@@H]6CC[C@@]5(C)[C@]3(C)C[C@H]4O)OC[C@@H](O)[C@@H]2O)[C@H](O)[C@H](O)[C@H]1O[C@@H]1OC[C@H](O)[C@H](O[C@@H]2OC[C@@H](O)[C@H](O)[C@H]2O)[C@H]1O`: the inhibition at 50 µM in data set [3] is > 50%. For the same molecule, the IC50 in data set [1] was 2.1 µM.

On to `C[C@@H]1O[C@@H](O[C@@H]2[C@@H](O[C@@H]3O[C@@H](C)[C@H](O[C@@H]4OC[C@@H](O)[C@H](O)[C@H]4O)[C@@H](O[C@@H]4OC[C@](O)(CO)[C@H]4O)[C@H]3O)[C@H](OC(=O)[C@]34CCC(C)(C)C[C@H]3C3=CC[C@@H]5[C@@]6(C)C[C@H](O)[C@H](O[C@@H]7O[C@H](CO[C@@H]8OC[C@H](O)[C@H](O)[C@H]8O)[C@@H](O)[C@H](O)[C@H]7O)C(C)(C)[C@@H]6CC[C@@]5(C)[C@]3(C)CC4)OC[C@H]2O)[C@H](O)[C@H](O)[C@H]1O`, for which the inhibition at 50 µM in data set [3] is > 50%. Moreover, the IC50 in data set [1] was 42.1 µM.

`C[C@@H]1O[C@@H](O[C@@H]2[C@@H](O)[C@H](O[C@@H]3[C@@H](O[C@@H]4OC[C@](O)(CO)[C@H]4O)[C@@H](O)[C@H](O[C@H]4[C@H](OC(=O)[C@]56CCC(C)(C)C[C@H]5C5=CC[C@@H]7[C@@]8(C)C[C@H](O)[C@H](O[C@@H]9O[C@H](CO[C@@H]%10OC[C@H](O)[C@H](O)[C@H]%10O)[C@@H](O)[C@H](O)[C@H]9O)C(C)(C)[C@@H]8CC[C@@]7(C)[C@]5(C)C[C@H]6O)OC[C@@H](O)[C@@H]4O)O[C@H]3C)OC[C@@H]2O)[C@H](O)[C@H](O)[C@H]1O`: the inhibition at 50 µM in data set [3] is > 50%. Moreover, the IC50 in data set [1] turned out to be 2.7 µM.

In the case of `C[C@@H]1O[C@@H](O[C@H]2[C@H](OC(=O)[C@]34CCC(C)(C)C[C@H]3C3=CC[C@@H]5[C@@]6(C)C[C@H](O)[C@H](O[C@@H]7O[C@H](CO[C@@H]8OC[C@H](O)[C@H](O)[C@H]8O)[C@@H](O)[C@H](O)[C@H]7O)C(C)(C)[C@@H]6CC[C@@]5(C)[C@]3(C)CC4)OC[C@@H](O)[C@@H]2O)[C@H](O)[C@H](O[C@@H]2OC[C@](O)(CO)[C@H]2O)[C@H]1O[C@@H]1OC[C@@H](O)[C@H](O)[C@H]1O`, the IC50 in data set [1] is > 50 µM. Moreover, in data set [2], the Activity entry is on record as “Non-Toxic”.

In the case of `C[C@@H]1C[C@H]2[C@@H]3CCC4=CC(=O)C=C[C@]4(C)[C@@]3(F)[C@@H](O)C[C@]2(C)[C@@]1(O)C(=O)CO` [DEXAMETHASONE], in data set [1], the half-maximal inhibitory concentration (IC50) stood at 0.01 µM.
